Results reported in article PMC4894821 (ACS chemical biology, 2015).
One block for each compound: values may come before it.

Columns and labels:
[1] = target: T1, OGG1 (Homo sapiens, UniProt O15527); assay: Gel-based OGG1 cleavage assay; type: biochemical; conditions: eight concentrations up to 25 μM
[2] = target: Human NEIL1 (Homo sapiens, UniProt Q96FI4); assay: Fluorescence-based NEIL1 activity assay; type: biochemical; conditions: read-out: NEIL1 % activity with 50 μM inhibitor
[3] = target: T2, Human NTH1 (Homo sapiens, UniProt P78549); assay: Fluorescence-based NTH1 activity assay; type: biochemical; conditions: read-out: NTH1 % activity with 50 μM inhibitor
T2 sequence (P78549 23-304): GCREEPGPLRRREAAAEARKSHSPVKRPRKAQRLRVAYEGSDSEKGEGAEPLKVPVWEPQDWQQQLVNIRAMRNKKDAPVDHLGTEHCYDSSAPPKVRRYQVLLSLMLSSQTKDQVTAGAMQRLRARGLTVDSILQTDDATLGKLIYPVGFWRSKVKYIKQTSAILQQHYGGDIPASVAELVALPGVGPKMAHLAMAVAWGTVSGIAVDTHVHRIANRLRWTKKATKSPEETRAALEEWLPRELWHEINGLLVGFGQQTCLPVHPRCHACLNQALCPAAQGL

[4] = target: T1, OGG1; assay: OGG1 AP lyase activity on AP site-containing substrate; type: biochemical; conditions: 10 μM compound, compared with no inhibitor control
How it was run: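 AP-site substrate made by treating U-containing duplex with Udg, 37 °C, 2 h. OGG1 (62.5 nM stock) mixed with 10 μM compound or buffer, then substrate (50 nM stock) added. Incubated 30 min at 37 °C, quenched with formamide, resolved on 15% polyacrylamide/8 M urea gel. Percent cleavage vs no-inhibitor control; three independent experiments.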

[5] = target: T1, OGG1; assay: Sodium cyanoborohydride trapping assay; type: biochemical; conditions: 10 μM inhibitor, 1 mM NaBH3CN
[6] = target: T1, OGG1; assay: Gel shift assay; type: binding; conditions: 50 μM inhibitor or ATA, 4 °C
How it was run: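 EMSA on ice with precooled reagents. OGG1 (125 nM stock) pre-incubated 5–10 min with 50 μM inhibitor, ATA or buffer. Added 8-oxo-Gua, AP-site or U-containing fluorescent duplex (50 nM stock), held 5 min. Quenched with cold 30% glycerol; run on 8% native gel with 30% glycerol, 4 °C, 1 h, 75 V. Percent bound vs no-inhibitor control; three independent experiments.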

[7] = system: AP-containing substrate; assay: Protection of AP-containing substrate against NaOH-mediated strand cleavage

T1 sequence (O15527 whole entry): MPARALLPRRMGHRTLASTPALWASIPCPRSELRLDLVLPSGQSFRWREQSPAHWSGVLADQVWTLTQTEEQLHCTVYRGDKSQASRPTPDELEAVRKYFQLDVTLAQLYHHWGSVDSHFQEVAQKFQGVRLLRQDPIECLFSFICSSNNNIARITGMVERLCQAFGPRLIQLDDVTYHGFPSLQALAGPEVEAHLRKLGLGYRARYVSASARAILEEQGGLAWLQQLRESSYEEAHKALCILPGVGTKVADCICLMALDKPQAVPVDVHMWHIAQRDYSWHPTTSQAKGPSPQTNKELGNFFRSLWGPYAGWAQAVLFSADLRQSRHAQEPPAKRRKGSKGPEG
Sequence of Human NEIL1 (Q96FI4 whole entry): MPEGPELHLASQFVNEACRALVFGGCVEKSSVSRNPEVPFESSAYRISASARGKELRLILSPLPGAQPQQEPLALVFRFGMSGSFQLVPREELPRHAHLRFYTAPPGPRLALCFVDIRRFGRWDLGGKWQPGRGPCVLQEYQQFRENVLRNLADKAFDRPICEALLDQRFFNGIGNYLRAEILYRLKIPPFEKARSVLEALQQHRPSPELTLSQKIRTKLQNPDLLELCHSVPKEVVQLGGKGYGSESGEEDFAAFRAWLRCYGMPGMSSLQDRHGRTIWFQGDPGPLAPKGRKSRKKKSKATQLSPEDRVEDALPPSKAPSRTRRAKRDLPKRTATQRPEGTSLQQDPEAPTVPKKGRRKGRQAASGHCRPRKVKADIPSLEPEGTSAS

inhibition of OGG1 (gel-based strand cleavage) [1]: no inhibition | activity at 50 µM [2]: 80.6% | activity at 50 µM [3]: 98% | OGG1-induced cleavage of an AP site (lyase activity) [4]: no effect | trapping of OGG1 on 8-oxo-Gua- and AP site-containing substrates (Schiff base formation) [5]: no effect
SMILES: NNC(=O)c1ccncc1 [Isoniazid (INH), isoniazid]

SMILES: O=C(O)C1=CC(=C(c2ccc(O)c(C(=O)O)c2)c2ccc(O)c(C(=O)O)c2)C=CC1=O [aurintricarboxylic acid (ATA), aurintricarboxylic acid]
OGG1 binding to 8-oxo-Gua substrate [6]: abrogated

SMILES: NNc1nncc2ccccc12 [hydralazine]
protection against NaOH-mediated (alkaline-induced) strand cleavage [7]: 63%

OGG1-induced cleavage of an AP site (lyase activity) [4]: no effect
SMILES: Cc1cc(C(=O)NNCc2ccccc2)no1 [isocarboxazid (ICD), isocarboxazid]
